The record followed here is ChEMBL document CHEMBL3745601 (Medchemcomm, 2015).

The test system of data set [1] is Mus musculus. Description: Induction of mechano-allodynia in mouse chronic constriction injury model of neuropathic pain assessed as paw withdrawal threshold on contralateral side at 3 umol/kg, po. The data set is classed as organism-based. The note with it: in vivo.
Data set [2] deals with Mus musculus. The data set can be described thus: Antineuropathic pain activity in mouse chronic constriction injury model of neuropathic pain assessed as reversal of reduction in paw withdrawal threshold of ipsilateral hind paw at 1 umol/kg, po dosed on day 7 after sciatic nerve ligation and measured at 1 and 3 hrs. The data set is classed as functional. An outline of the steps:
(§1)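 Paw withdrawal threshold (g) measured at 1 h or 3 h after treatment, at day 7 (D7/BL) and at D0. % effect = [PWT at post-treatment time − PWT at D7/BL] / [PWT at D0 − PWT at D7/BL] × 100. Significance set at P<0.05. Procedures otherwise follow earlier work under IASP/NIH animal welfare guidelines.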

For data set [3], the system named is Mus musculus. The data set can be described thus: Antineuropathic pain activity in mouse chronic constriction injury model of neuropathic pain assessed as reversal of reduction in paw withdrawal threshold of ipsilateral hind paw at 3 umol/kg, po dosed on day 7 after sciatic nerve ligation and measured at 1 hrs. The data set is classed as functional. An outline of the steps: as §1

Data set [4] addresses T1, Adenosine receptor A3 (Homo sapiens, UniProt P0DMS8).
T1 sequence (P0DMS8 whole entry): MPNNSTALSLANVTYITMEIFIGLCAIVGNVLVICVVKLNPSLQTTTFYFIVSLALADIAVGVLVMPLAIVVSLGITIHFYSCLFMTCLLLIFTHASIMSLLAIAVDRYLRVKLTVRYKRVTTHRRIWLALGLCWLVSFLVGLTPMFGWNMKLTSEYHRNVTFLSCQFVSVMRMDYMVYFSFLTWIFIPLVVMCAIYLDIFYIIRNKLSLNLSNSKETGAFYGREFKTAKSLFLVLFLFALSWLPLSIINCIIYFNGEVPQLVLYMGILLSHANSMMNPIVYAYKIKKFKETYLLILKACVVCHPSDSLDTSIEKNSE
Description: Displacement of [125I]N6-(4-amino-3-iodobenzyl)adenosine-5'-N-methyl-uronamide from human adenosine A3 receptor stably expressed in CHO cell membrane by radioligand binding assay. The data set is classed as cell membranes.

For data set [5], the system named is Mus musculus. The data set can be described thus: Antineuropathic pain activity in mouse chronic constriction injury model of neuropathic pain assessed as reversal of reduction in paw withdrawal threshold of ipsilateral hind paw at 3 umol/kg, po dosed on day 7 after sciatic nerve ligation and measured at 3 hrs. The data set is classed as functional. Details: scale not given: the % may be the effect or the level left. A digest of the protocol:
as §1

For `CNC(=O)[C@@]12C[C@@H]1[C@@H](n1cnc3c(NCc4cccc(Cl)c4)nc(-n4cc(-c5ccc(Cl)s5)nn4)nc31)[C@H](O)[C@@H]2O`, the Activity entry is recorded as “Non-toxic” in data set [1] and 91% in data set [5]. Moreover, the inhibition in vivo (as a rule, how much of the control response was suppressed) at 1 µmol/kg in data set [2] was found to be 70%. Further, the Emax (in general, the size of the effect at its maximum, as opposed to the concentration needed) at 3 µmol/kg in data set [3] came out at 94.7%. The affinity in data set [4] corresponds to a Ki of 9.02 nM.
